Data from ChEMBL document CHEMBL3352788, “Characterization of selective exosite-binding inhibitors of matrix metalloproteinase 13 that prevent articular cartilage degradation in vitro” (J Med Chem, 2014).

What was measured:
Caspase-6 (Homo sapiens) = molecular target: T1, Caspase-6 (Homo sapiens) (UniProt P55212); assay: Inhibition of recombinant human caspase 6 using VEHDGG substrate at up to 20 uM after 3 hrs
T1 sequence (whole entry): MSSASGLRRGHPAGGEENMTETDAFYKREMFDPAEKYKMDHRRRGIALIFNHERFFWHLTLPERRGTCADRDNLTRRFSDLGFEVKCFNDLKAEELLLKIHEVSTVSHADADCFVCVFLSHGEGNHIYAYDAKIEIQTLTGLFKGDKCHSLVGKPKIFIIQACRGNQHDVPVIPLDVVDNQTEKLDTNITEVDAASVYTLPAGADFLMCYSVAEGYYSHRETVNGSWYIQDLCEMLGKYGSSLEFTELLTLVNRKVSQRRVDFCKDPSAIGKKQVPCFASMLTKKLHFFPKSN
Procedure, shortened: (§1)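 Outsourced microfluidic protease panel. Compound was preincubated with each protease for 30 min at 25 °C, then peptide substrate was added for 3 h at 25 °C and quenched with SDS/EDTA/iodoacetate. Substrate-to-product conversion was measured on LabChip. Compounds were tested singly in a 12-point 3-fold dilution series, top 20 μM (5 μM for two reference compounds).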

Caspase-1 (Homo sapiens) = molecular target: T2, Caspase-1 (Homo sapiens) (UniProt P29466); assay: Inhibition of recombinant human caspase 1 using WEHDGPKR substrate at up to 20 uM after 3 hrs; procedure, shortened: as §1
T2 sequence (whole entry): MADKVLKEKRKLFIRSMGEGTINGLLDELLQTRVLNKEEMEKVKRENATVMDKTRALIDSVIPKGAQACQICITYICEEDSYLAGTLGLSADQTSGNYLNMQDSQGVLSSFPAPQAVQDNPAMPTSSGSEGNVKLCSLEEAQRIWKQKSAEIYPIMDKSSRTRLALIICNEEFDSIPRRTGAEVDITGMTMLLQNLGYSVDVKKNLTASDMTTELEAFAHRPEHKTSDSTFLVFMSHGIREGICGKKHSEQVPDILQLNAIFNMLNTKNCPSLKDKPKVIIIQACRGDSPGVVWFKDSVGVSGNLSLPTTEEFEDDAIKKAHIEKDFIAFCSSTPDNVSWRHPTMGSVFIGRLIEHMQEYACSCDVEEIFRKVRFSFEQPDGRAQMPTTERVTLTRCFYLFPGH

[1] = molecular target: Matrix metalloproteinase-9 (Homo sapiens) (UniProt P14780); assay: Inhibition of recombinant human MMP-9 using GRIGFL substrate up to 20 uM; procedure, shortened: as §1
[2] = molecular target: Procathepsin L (Homo sapiens) (UniProt P07711); assay: Inhibition of recombinant human cathepsin L using GGALRAG substrate at up to 20 uM after 3 hrs
Procedure, shortened: (§2)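 Each protease was preincubated 30 min at 25 °C with compound in its assay buffer. Peptide substrate was then added and the reaction ran 3 h at 25 °C before quenching with SDS/EDTA/iodoacetate. Substrate-to-product conversion (%) was read by microfluidic electrophoresis. Compounds were tested in singlicate as 12-point 3-fold dilutions from 20 μM to 0.1 nM. IC50 was taken as the concentration giving 50% of no-compound control activity.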

Cytochrome P450 3A4 = Cytochrome P450 3A4 (Homo sapiens, UniProt P08684); assay: Inhibition of CYP3A4 (unknown origin) using midazolam substrate; format: ADME
Procedure, shortened: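 Reactions stopped with acetonitrile/0.1% formic acid plus labelled internal standard. Metabolite measured by LC-MS area ratio. IC50 by linear interpolation.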

Cytochrome P450 2D6 = Cytochrome P450 2D6 (Homo sapiens, UniProt P10635); assay: Inhibition of CYP2D6 (unknown origin) using dextromethophan substrate; format: ADME
Procedure, shortened: (§3)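 Human liver microsomes with probe substrate and an NADPH-regenerating system in 0.1 M potassium phosphate pH 7.4 at 37 °C, run in duplicate. Inhibitor at 0–20 μM (0–2.5 μM for one compound), eight concentrations. Reactions were stopped with acetonitrile/formic acid containing isotope-labelled internal standard, and metabolite area ratios were compared with and without inhibitor. IC50 was taken by linear interpolation between bracketing concentrations.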

[3] = molecular target: 72 kDa type IV collagenase (Homo sapiens) (UniProt P08253); assay: Inhibition of recombinant human MMP-2 using GRIGFL substrate up to 20 uM; procedure, shortened: as §1
[4] = molecular target: Cathepsin D (Homo sapiens) (UniProt P07339); assay: Inhibition of recombinant human cathepsin D using EVNLDAEFRK substrate at up to 20 uM after 3 hrs; procedure, shortened: as §1
[5] = molecular target: Cathepsin S (Homo sapiens) (UniProt P25774); assay: Inhibition of recombinant human cathepsin S using RTLTAK substrate at up to 20 uM after 3 hrs; procedure, shortened: as §2
[6] = molecular target: Stromelysin-1 (Homo sapiens) (UniProt P08254); assay: Inhibition of recombinant human MMP-3 using GRIGFL substrate up to 20 uM; procedure, shortened: as §1
[7] = molecular target: Coagulation factor X (Homo sapiens) (UniProt P00742); assay: Inhibition of recombinant human factor 10a using ALPRTMFIQ substrate at up to 20 uM after 3 hrs; procedure, shortened: as §2
Cytochrome P450 2C8 = molecular target: T3, Cytochrome P450 2C8 (Homo sapiens, UniProt P10632); assay: Inhibition of CYP2C8 (unknown origin) using amodiaquine substrate; format: ADME; procedure, shortened: as §3
T3 sequence (P10632 whole entry): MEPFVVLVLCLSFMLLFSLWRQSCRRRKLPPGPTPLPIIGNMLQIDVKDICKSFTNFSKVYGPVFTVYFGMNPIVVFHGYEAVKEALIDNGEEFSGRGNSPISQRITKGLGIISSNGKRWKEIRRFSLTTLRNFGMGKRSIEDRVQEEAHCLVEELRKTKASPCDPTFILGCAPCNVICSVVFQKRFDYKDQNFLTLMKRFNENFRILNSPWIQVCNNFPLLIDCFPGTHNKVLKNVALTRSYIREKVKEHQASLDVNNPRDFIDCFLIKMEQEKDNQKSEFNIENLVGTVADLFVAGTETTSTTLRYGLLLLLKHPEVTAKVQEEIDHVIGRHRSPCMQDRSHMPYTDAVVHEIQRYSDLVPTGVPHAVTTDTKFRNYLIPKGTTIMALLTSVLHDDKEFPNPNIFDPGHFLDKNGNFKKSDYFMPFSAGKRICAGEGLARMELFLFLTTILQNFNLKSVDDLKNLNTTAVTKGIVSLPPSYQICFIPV

[8] = molecular target: T4, Cathepsin K (Homo sapiens) (UniProt P43235); assay: Inhibition of recombinant human cathepsin K using HHQKLVFFAE substrate at up to 20 uM after 3 hrs; procedure, shortened: as §1
T4 sequence (whole entry): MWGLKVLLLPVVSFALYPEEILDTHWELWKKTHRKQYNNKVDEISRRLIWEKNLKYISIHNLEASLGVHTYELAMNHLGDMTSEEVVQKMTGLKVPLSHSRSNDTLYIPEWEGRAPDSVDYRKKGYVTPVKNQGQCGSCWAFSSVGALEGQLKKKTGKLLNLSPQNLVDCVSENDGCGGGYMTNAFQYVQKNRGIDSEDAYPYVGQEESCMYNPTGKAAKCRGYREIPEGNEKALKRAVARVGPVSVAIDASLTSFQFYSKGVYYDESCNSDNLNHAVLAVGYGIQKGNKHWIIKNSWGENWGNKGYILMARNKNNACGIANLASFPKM

[9] = molecular target: Macrophage metalloelastase (Homo sapiens) (UniProt P39900); assay: Inhibition of recombinant human MMP-12 using GRIGFL substrate up to 20 uM; procedure, shortened: as §1
Chain of Macrophage metalloelastase (Homo sapiens) (P39900 106-470 limits assumed): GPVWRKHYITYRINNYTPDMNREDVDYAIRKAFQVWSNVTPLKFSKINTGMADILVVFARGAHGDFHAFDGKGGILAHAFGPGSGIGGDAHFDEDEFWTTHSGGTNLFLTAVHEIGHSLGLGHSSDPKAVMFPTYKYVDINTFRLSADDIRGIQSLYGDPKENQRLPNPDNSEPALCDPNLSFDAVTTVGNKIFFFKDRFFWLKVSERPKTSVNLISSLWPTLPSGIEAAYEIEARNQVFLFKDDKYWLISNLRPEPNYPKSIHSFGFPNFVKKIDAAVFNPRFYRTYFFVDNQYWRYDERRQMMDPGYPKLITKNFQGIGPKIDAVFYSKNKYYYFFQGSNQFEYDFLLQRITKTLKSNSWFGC

Chain of Cathepsin D (Homo sapiens) (P07339 65-162 limits assumed): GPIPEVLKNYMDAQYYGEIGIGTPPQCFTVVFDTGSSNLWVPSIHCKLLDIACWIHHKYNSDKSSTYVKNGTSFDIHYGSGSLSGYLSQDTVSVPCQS
Chain of Cathepsin D (Homo sapiens) (P07339 169-412 limits assumed): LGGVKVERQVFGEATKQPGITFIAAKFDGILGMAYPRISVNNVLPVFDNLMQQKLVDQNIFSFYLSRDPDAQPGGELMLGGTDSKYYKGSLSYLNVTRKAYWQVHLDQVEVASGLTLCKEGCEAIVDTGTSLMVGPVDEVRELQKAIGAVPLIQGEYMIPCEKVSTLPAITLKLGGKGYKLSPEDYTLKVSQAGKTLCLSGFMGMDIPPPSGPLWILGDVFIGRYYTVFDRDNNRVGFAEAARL
Chain of Matrix metalloproteinase-9 (Homo sapiens) (P14780 whole entry): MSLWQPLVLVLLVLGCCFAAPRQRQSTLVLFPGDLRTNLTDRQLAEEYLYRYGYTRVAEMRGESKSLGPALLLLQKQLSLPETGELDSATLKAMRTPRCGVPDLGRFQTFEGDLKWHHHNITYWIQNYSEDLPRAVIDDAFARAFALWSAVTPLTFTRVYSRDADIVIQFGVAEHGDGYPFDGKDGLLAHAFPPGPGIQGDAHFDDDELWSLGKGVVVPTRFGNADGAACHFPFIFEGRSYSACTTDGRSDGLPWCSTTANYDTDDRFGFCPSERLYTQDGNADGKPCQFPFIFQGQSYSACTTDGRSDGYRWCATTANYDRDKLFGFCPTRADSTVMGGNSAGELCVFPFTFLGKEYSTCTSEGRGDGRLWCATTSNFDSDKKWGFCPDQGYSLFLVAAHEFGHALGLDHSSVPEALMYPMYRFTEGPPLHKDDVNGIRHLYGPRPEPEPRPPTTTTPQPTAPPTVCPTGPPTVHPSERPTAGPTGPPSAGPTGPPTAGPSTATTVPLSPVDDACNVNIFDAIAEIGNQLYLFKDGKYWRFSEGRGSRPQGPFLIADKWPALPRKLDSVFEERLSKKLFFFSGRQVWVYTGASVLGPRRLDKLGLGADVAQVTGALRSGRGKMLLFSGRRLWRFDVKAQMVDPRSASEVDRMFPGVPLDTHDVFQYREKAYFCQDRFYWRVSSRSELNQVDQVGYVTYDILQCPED
Chain of Cytochrome P450 2D6 (P10635 whole entry): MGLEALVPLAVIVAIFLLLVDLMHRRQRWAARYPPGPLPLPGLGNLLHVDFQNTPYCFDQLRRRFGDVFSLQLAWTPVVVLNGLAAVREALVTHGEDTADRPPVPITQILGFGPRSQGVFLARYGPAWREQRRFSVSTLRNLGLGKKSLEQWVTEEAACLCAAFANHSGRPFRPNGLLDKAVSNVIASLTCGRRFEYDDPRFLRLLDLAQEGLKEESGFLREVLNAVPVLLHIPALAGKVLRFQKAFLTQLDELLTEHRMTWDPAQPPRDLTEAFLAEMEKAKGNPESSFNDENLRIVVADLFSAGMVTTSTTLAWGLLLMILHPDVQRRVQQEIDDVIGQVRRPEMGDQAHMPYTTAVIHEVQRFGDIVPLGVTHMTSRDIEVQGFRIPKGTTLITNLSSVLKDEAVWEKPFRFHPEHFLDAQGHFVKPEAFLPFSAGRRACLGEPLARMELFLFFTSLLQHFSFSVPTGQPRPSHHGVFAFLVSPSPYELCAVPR
Chain of Coagulation factor X (Homo sapiens) (P00742 41-179 limits assumed): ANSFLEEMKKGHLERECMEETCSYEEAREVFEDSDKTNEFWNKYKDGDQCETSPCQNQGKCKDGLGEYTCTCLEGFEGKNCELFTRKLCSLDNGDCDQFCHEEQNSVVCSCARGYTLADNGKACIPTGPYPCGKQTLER
Chain of Coagulation factor X (Homo sapiens) (P00742 235-488 limits assumed): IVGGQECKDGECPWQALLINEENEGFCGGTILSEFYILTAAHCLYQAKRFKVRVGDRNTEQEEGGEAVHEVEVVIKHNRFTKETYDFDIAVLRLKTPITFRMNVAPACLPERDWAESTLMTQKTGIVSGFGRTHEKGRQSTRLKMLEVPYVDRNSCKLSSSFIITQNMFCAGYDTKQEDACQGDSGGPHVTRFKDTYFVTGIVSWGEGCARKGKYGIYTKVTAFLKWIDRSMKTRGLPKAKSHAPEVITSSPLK
Chain of Procathepsin L (Homo sapiens) (P07711 114-333 limits assumed): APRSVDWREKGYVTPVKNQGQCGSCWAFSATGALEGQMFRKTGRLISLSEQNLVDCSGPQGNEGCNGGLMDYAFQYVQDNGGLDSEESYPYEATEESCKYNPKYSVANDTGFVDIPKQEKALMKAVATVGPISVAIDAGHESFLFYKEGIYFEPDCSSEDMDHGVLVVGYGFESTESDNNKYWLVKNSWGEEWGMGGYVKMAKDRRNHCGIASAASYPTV
Chain of Cathepsin S (Homo sapiens) (P25774 115-331 limits assumed): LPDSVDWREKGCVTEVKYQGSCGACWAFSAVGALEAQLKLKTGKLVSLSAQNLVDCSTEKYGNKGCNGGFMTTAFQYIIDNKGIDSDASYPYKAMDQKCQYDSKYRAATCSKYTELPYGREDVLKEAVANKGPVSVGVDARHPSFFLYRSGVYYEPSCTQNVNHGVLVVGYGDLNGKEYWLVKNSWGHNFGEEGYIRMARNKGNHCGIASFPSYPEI
Chain of Stromelysin-1 (Homo sapiens) (P08254 100-477 limits assumed): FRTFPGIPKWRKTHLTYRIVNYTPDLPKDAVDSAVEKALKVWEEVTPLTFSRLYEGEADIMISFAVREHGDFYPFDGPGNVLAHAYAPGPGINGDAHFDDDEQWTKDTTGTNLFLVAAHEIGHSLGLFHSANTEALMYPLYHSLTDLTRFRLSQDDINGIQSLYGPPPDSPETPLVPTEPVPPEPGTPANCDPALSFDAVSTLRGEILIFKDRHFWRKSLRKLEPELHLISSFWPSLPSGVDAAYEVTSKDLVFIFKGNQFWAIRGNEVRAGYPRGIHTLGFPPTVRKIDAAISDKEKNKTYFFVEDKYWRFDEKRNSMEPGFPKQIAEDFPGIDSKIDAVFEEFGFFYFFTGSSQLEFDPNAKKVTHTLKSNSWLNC
Chain of 72 kDa type IV collagenase (Homo sapiens) (P08253 110-660 limits assumed): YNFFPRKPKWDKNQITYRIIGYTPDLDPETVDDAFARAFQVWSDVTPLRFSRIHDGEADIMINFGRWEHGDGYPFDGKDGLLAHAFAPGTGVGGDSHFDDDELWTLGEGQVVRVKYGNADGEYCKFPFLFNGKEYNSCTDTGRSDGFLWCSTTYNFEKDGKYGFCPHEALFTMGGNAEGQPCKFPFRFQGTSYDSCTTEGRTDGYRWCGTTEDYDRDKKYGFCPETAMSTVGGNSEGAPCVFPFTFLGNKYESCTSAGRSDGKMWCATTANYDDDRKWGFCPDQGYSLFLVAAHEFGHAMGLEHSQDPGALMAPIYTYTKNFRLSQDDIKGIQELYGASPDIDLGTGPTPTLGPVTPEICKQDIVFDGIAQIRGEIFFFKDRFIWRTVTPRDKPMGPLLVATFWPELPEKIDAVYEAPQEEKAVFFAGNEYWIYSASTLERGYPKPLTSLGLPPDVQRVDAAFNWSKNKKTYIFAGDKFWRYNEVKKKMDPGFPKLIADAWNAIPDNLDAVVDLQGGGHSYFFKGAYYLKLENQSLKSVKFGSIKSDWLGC
Chain of Cytochrome P450 3A4 (P08684 whole entry): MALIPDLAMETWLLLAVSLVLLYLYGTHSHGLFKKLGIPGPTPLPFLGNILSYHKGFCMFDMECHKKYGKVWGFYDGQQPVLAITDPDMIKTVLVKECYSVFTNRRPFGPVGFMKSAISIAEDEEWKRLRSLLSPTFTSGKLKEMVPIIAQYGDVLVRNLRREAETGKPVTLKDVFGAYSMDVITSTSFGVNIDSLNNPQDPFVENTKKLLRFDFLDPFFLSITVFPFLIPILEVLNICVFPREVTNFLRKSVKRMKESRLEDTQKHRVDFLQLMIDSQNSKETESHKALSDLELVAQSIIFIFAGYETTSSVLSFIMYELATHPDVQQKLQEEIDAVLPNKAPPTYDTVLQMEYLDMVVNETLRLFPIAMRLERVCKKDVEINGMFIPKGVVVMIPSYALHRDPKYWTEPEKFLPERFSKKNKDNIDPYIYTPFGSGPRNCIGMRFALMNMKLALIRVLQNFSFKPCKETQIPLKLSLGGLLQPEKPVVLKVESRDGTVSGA

| SMILES | inhibition (Caspase-6 (Homo sapiens)) | inhibition (Caspase-1 (Homo sapiens)) | inhibition [1] | inhibition [2] | IC50 (Cytochrome P450 3A4) | IC50 (Cytochrome P450 2D6) | inhibition [3] | inhibition [4] | inhibition [5] | inhibition [6] | inhibition [7] | IC50 (Cytochrome P450 2C8) | inhibition [8] | inhibition [9] |
| --- | --- | --- | --- | --- | --- | --- | --- | --- | --- | --- | --- | --- | --- | --- |
| Oc1nc(SCc2ccc(Cl)cc2)nc2c1CCC2 | < 10% | < 10% | > 10% | < 10% | > 20 µM | > 20 µM | > 10% | < 10% | < 10% | > 10% | < 10% | > 20 µM | < 10% | > 10% |
| Cc1cc(CNC(=O)c2cc(C(=O)NCc3ccc(F)c(C)c3)ncn2)ccc1F |  |  |  |  |  | > 20 µM |  |  |  |  |  | > 20 µM |  |  |
| Cn1c(=O)n(Cc2ccc(C(=O)O)cc2)c(=O)c2cc(C#CCc3ccccc3)ccc21 |  |  |  |  | > 2.5 µM | > 2.5 µM |  |  |  |  |  | > 2.5 µM |  |  |
| Cc1ccc(CSc2nc(O)c3c(n2)CCC3)cc1 | < 10% | < 10% | > 10% | < 10% |  |  | > 10% | < 10% | < 10% | > 10% | < 10% |  | 20% | > 10% |
| COC(=O)c1ccc(CSc2nc3c(c(=O)[nH]2)CCC3)cc1 | < 10% | < 10% | > 10% | < 10% | > 20 µM | > 20 µM | > 10% | < 10% | < 10% | > 10% | < 10% | > 20 µM | < 10% | > 10% |
